Assay results: ChEMBL document CHEMBL1152208, “The discovery of biaryl carboxamides as novel small molecule agonists of the motilin receptor” (Bioorg Med Chem Lett, 2008)

What was measured:
Cytochrome P450 3A4 [1] = molecular target: T1, Cytochrome P450 3A4 (Homo sapiens, UniProt P08684); experiment: Inhibition of CYP3A4 using phenyl-piperazinyl-methyl-benzyl-resofurin substrate; type: ADME
Cytochrome P450 3A4 [2] = molecular target: T1, Cytochrome P450 3A4; experiment: Inhibition of CYP3A4 using diethoxyfluorescein substrate; type: ADME
Motilin receptor [3] = molecular target: T2, Motilin receptor (Homo sapiens, UniProt O43193); experiment: Agonist activity at human recombinant motilin receptor expressed in HEK293 cells by FLIPR assay; type: functional, cell-based
Method in brief: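 HEK293 cells stably expressing human motilin receptor, seeded on poly-lysine plates 24 h before assay. Loaded with Fluo-4-AM (final) and 1 mM probenecid (final) in HEPES-buffered saline with 0.1% BSA for 1 h at 25 °C, washed, rested 20 min at 25 °C. Fluorescence change followed for 2 min after compound addition. Peak change over baseline was fitted with a 4-parameter logistic to give pEC50. Mean of at least three independent experiments (n = 2 for some).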

Liver microsomes [4] = experiment: Intrinsic clearance in rat liver microsome; type: ADME
Liver microsomes [5] = experiment: Intrinsic clearance in human liver microsome; type: ADME
[6] = Aqueous solubility of the compound; type: physicochemical
Cytochrome P450 2C9 = Cytochrome P450 2C9 (Homo sapiens, UniProt P11712); experiment: Inhibition of CYP2C9; type: ADME
[7] = Oral bioavailability in dog; type: ADME, organism-based, Canis lupus familiaris; conditions: in vivo
Cytochrome P450 2D6 = Cytochrome P450 2D6 (Homo sapiens, UniProt P10635); experiment: Inhibition of CYP2D6; type: ADME
[8] = Distribution coefficient, log D at pH 7.4; type: physicochemical; conditions: octanol/water
Stomach [9] = experiment: Potentiation of electrical field stimulation-induced contraction in New Zealand white rabbit gastric antrum at 0.3 uM; type: functional; conditions: Oryctolagus cuniculus
Cytochrome P450 1A2 = molecular target: T3, Cytochrome P450 1A2 (Homo sapiens, UniProt P05177); experiment: Inhibition of CYP1A2; type: ADME
T3 sequence (P05177 whole entry): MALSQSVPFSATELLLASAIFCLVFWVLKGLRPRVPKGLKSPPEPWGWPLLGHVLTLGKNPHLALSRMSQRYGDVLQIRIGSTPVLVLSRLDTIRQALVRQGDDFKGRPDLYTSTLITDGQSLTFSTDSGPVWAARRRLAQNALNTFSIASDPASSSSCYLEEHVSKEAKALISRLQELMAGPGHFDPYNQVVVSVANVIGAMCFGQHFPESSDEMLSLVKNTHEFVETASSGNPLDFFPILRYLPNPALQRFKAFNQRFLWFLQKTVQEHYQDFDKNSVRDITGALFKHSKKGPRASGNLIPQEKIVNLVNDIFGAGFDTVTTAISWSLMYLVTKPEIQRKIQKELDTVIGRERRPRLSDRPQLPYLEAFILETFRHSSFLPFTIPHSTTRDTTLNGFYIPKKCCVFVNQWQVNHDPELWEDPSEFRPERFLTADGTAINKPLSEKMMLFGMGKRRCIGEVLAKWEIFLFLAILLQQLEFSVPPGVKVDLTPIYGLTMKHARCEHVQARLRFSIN

[10] = Clearance in dog; type: ADME, organism-based, Canis lupus familiaris; conditions: in vivo
[11] = Clearance in rat; type: ADME, organism-based; conditions: in vivo
[12] = Oral bioavailability in rat; type: ADME, organism-based; conditions: in vivo
Cytochrome P450 2C19 = Cytochrome P450 2C19 (Homo sapiens, UniProt P33261); experiment: Inhibition of CYP2C19; type: ADME
Stomach [13] = experiment: Potentiation of electrical field stimulation-induced contraction in New Zealand white rabbit gastric antrum at 10 uM; type: functional; conditions: Oryctolagus cuniculus
[14] = molecular target: Growth hormone secretagogue receptor type 1 (Homo sapiens, UniProt Q92847); experiment: Inhibition of human Ghrelin receptor
Stomach [15] = experiment: Potentiation of electrical field stimulation-induced contraction in New Zealand white rabbit gastric antrum at 3 uM; type: functional; conditions: Oryctolagus cuniculus
Stomach [16] = experiment: Potentiation of electrical field stimulation-induced contraction in New Zealand white rabbit gastric antrum at 1 uM; type: functional; conditions: Oryctolagus cuniculus
[17] = molecular target: Voltage-gated inwardly rectifying potassium channel KCNH2 (Homo sapiens, UniProt Q12809); experiment: Inhibition of human ERG binding
Stomach [18] = experiment: Potentiation of electrical field stimulation-induced contraction in New Zealand white rabbit gastric antrum at 1.5 uM; type: functional; conditions: Oryctolagus cuniculus
Motilin receptor [19] = molecular target: T2, Motilin receptor; experiment: Agonist activity at human recombinant motilin receptor expressed in CHO cells by FLIPR assay; type: functional, cell-based

T1 sequence (P08684 whole entry): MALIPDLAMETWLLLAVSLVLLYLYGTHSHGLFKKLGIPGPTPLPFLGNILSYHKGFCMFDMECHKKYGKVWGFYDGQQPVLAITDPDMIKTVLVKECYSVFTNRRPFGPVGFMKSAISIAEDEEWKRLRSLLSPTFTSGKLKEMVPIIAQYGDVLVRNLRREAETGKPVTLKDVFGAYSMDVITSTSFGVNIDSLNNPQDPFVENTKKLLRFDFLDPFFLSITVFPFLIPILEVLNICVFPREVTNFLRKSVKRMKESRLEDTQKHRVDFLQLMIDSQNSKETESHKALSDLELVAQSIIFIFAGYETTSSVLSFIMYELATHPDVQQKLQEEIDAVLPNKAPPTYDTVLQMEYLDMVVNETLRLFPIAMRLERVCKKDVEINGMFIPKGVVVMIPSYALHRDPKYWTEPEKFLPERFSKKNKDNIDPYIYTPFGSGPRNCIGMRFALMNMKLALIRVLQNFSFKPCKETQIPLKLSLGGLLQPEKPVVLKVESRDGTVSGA
T2 sequence (O43193 whole entry): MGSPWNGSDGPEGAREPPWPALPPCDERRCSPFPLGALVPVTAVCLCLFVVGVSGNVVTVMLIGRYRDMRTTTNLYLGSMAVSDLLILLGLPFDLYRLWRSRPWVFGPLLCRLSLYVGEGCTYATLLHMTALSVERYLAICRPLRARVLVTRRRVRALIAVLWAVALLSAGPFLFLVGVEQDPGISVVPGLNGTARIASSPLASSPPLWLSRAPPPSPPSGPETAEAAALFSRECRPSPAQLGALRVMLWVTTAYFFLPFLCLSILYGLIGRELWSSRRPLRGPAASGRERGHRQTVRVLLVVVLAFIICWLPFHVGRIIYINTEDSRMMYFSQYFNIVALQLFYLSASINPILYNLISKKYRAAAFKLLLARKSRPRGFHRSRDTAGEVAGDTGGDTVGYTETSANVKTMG
Growth hormone secretagogue receptor type 1, sequence (Q92847 whole entry): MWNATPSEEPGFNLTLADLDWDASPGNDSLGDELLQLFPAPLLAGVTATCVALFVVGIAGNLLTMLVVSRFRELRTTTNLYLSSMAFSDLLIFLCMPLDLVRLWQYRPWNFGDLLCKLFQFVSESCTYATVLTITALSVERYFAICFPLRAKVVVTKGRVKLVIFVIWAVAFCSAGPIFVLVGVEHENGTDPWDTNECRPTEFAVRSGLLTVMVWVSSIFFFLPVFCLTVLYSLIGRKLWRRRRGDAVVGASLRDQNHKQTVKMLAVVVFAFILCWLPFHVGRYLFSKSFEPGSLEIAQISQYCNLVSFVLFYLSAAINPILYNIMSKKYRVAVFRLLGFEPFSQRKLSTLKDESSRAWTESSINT
Cytochrome P450 2D6, sequence (P10635 whole entry): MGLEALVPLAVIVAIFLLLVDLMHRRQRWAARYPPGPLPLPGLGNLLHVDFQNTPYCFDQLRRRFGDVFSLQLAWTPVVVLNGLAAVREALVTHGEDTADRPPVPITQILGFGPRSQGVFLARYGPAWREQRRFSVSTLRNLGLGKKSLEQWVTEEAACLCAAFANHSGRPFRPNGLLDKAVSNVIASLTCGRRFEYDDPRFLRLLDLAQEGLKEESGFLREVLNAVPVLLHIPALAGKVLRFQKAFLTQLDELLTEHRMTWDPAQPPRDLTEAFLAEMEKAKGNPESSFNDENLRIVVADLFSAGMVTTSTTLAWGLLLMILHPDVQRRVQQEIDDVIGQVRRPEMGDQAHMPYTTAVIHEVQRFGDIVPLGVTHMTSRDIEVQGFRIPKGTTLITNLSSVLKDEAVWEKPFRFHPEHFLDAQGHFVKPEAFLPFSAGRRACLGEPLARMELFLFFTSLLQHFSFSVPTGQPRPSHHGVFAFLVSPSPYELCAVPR
Cytochrome P450 2C9, sequence (P11712 whole entry): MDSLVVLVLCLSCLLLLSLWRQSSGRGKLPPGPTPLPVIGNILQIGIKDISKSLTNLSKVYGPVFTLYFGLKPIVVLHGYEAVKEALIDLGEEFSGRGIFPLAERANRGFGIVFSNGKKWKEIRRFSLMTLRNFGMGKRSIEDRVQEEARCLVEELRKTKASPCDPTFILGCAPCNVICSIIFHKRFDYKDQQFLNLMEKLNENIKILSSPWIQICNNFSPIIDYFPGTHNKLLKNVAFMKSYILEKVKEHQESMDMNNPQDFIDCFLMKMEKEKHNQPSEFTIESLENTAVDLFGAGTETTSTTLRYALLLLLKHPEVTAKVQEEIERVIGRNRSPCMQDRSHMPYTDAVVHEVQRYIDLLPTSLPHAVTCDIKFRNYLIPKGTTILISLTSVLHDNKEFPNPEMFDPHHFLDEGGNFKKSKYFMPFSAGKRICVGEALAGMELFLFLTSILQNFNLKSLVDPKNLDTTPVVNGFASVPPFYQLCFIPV
Cytochrome P450 2C19, sequence (P33261 whole entry): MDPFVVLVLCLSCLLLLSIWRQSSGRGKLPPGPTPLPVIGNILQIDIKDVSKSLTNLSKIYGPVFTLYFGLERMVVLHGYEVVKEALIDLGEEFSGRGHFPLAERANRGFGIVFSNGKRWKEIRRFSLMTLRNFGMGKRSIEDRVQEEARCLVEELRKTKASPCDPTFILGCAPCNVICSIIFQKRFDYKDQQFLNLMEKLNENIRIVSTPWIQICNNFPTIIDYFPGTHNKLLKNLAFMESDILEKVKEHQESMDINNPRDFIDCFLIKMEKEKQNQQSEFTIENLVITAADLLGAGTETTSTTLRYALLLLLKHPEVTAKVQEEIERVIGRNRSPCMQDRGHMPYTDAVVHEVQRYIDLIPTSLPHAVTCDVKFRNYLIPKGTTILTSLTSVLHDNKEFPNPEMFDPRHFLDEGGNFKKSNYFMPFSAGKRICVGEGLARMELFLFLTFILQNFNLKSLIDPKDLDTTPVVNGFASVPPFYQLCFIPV
Voltage-gated inwardly rectifying potassium channel KCNH2, sequence (Q12809 whole entry): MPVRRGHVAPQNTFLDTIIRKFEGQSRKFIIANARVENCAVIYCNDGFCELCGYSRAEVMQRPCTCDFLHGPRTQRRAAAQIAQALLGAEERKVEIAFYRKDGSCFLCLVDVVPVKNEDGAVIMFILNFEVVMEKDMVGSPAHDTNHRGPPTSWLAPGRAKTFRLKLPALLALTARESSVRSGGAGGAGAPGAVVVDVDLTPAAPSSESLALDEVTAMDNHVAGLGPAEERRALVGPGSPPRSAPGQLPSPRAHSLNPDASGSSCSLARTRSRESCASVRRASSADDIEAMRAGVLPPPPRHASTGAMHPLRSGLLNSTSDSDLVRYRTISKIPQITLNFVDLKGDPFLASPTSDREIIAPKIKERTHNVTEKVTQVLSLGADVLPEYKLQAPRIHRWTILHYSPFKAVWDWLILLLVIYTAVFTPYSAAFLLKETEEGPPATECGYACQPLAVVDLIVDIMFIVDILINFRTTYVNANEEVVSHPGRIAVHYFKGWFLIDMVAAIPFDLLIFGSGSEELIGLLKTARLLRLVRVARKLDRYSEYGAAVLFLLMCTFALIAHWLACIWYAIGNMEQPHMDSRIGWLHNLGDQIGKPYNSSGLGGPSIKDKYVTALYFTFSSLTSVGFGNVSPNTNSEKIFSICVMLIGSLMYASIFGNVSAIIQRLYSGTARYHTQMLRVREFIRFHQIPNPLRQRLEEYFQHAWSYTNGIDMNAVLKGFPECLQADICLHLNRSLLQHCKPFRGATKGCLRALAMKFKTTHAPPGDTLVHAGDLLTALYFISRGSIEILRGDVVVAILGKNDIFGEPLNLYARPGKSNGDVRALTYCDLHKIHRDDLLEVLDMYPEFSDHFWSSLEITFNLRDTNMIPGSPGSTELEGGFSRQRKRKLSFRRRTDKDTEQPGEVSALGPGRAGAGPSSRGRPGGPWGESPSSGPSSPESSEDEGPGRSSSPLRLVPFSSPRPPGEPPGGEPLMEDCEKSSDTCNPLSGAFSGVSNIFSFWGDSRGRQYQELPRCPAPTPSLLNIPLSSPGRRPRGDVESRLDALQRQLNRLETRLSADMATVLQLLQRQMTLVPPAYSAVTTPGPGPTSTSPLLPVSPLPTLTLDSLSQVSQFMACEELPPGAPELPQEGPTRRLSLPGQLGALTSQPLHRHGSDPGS

Compound	IC50 (Cytochrome P450 3A4 [1]) [µM]	IC50 (Cytochrome P450 3A4 [2]) [µM]	EC50 (Motilin receptor [3]) [µM]	CL (Liver microsomes [4]) [mL/min/g]	CL (Liver microsomes [5]) [mL/min/g]	further results
C[C@@H]1CN(Cc2ccc(-c3ccccc3CN(C)C(=O)COc3ccc(F)cc3)cc2)C[C@H](C)N1	7.3	6	0.0316			
C[C@@H]1CN(Cc2ccc(-c3ccccc3CN(C)C(=O)COc3ccccc3)cc2)C[C@H](C)N1	24	7	0.0794	9.5	4.9	
C[C@@H]1CN(Cc2ccc(-n3ccnc3C(=O)N3CCC(Nc4cccc(F)c4)CC3)cc2)C[C@H](C)N1.Cl						solubility [6]: ≥ 500 µg/mL
CCN(CCc1ccccc1)C(=O)c1ccccc1-c1ccc(CN2C[C@@H](C)N[C@@H](C)C2)cc1	1.5	0.9	0.00794	26	40	
C[C@@H]1CN(Cc2ccc(-c3cccnc3C(=O)N3CCC(Cc4ccc(F)cc4)CC3)cc2)C[C@H](C)N1	5.6	13	0.01	16	16	
C[C@@H]1CN(Cc2ccc(-c3ccccc3CN(C)C(=O)Cc3cccc(Cl)c3)cc2)C[C@H](C)N1	1.5	1.4	0.0794	17	20	
C[C@@H]1CN(Cc2ccc(-c3ccccc3CN(C)C(=O)CS(=O)(=O)c3ccccc3)cc2)C[C@H](C)N1	8.9	3	0.01	4.3	6.8	
C[C@@H]1CN(Cc2ccc(-c3cccnc3C(=O)N3CCC(Nc4ccc(F)cc4)CC3)cc2)C[C@H](C)N1	> 100	> 100	0.02	2.8	2.6	IC50 (Cytochrome P450 2C9): > 100 µM; bioavailability [7]: 58%; IC50 (Cytochrome P450 2D6): 15 µM; logD [8]: 0.72; Emax at 0.3 µM (Stomach [9]): 168%; IC50 (Cytochrome P450 1A2): > 100 µM; clearance [10]: 19 mL/min/kg; clearance [11]: 53 mL/min/kg; bioavailability [12]: 13%; IC50 (Cytochrome P450 2C19): > 100 µM; Emax at 10 µM (Stomach [13]): 486%; EC50 [14]: 0.1 µM; Emax at 3 µM (Stomach [15]): 343%; Emax at 1 µM (Stomach [16]): 299%; IC50 [17]: > 31.6 µM
C[C@@H]1CN(Cc2ccc(-c3ccccc3C(=O)N3CCC(Cc4ccc(F)cc4)CC3)cc2)C[C@H](C)N1	0.5	0.6	0.01	7	29	
C[C@@H]1CN(Cc2ccc(-c3ccccc3C(=O)N3CCC(Nc4ccccc4)CC3)cc2)C[C@H](C)N1	17	12	0.00501	20	7	
C[C@@H]1CN(Cc2ccc(-c3ccccc3C(=O)N3CCC(C(=O)c4ccc(F)cc4)CC3)cc2)C[C@H](C)N1	3.6	4.8	0.0631			
C[C@@H]1CN(Cc2ccc(-n3ccnc3C(=O)N3CCC(Nc4cccc(F)c4)CC3)cc2)C[C@H](C)N1	46	58	0.0158	4.1	3.4	IC50 (Cytochrome P450 2C9): > 100 µM; IC50 (Cytochrome P450 2D6): 29 µM; logD [8]: 0.82; Emax at 0.3 µM (Stomach [9]): 73%; IC50 (Cytochrome P450 1A2): 74 µM; clearance [11]: 61 mL/min/kg; bioavailability [12]: 17%; IC50 (Cytochrome P450 2C19): > 100 µM; EC50 [14]: 0.501 µM; Emax at 3 µM (Stomach [15]): 224%; Emax at 1.5 µM (Stomach [18]): 302%
C[C@@H]1CN(Cc2ccc(-c3ccccc3C(=O)N3CCC(Nc4ccc(Cl)cc4)CC3)cc2)C[C@H](C)N1	3.5	5.2	0.0501	33	8	
C[C@@H]1CN(Cc2ccc(-c3cccnc3C(=O)N3CCC(Nc4ccc(F)cc4)CC3)cc2)C[C@H](C)N1.Cl						solubility [6]: ≥ 1000 µg/mL
COc1cccc(CCN(Cc2ccccc2-c2ccc(CN3C[C@@H](C)N[C@@H](C)C3)cc2)C(=O)NC2CCCCC2)c1	0.4	0.2	0.0501	23	> 50	EC50 (Motilin receptor [19]): 0.01 µM
Cc1cc(CC(=O)N(C)Cc2ccccc2-c2ccc(CN3C[C@@H](C)N[C@@H](C)C3)cc2)on1	> 100	40	1	2.9	2.4	
CC[C@H]1OC(=O)[C@H](C)[C@@H](O[C@H]2C[C@@](C)(OC)[C@@H](O)[C@H](C)O2)[C@H](C)[C@@H](O[C@@H]2O[C@H](C)C[C@H](N(C)C)[C@H]2O)[C@](C)(O)C[C@@H](C)C(=O)[C@H](C)[C@@H](O)[C@]1(C)O [ERYTHROMYCIN]						Emax at 0.3 µM (Stomach [9]): 69%; Emax at 10 µM (Stomach [13]): 368%; Emax at 3 µM (Stomach [15]): 490%; Emax at 1 µM (Stomach [16]): 189%
